Results collected from several papers.
Compare with care: the assays were run in different laboratories.
EGFR L858R: Epidermal growth factor receptor (EGFR, Homo sapiens, UniProt P00533, L858R)
EGFR G719S: Epidermal growth factor receptor (EGFR, Homo sapiens, UniProt P00533, G719S)
EGFR: Epidermal growth factor receptor (EGFR, Homo sapiens, UniProt P00533)
EGFR L858R/T790M: Epidermal growth factor receptor (EGFR, Homo sapiens, UniProt P00533, L858R/T790M)
EGFR del746-750: Epidermal growth factor receptor (EGFR, Homo sapiens, UniProt P00533, del746-750)
EGFR L861Q: Epidermal growth factor receptor (EGFR, Homo sapiens, UniProt P00533, L861Q)
EGFR A750P/del747-749: Epidermal growth factor receptor (EGFR, Homo sapiens, UniProt P00533, A750P/del747-749)
EGFR G719C: Epidermal growth factor receptor (EGFR, Homo sapiens, UniProt P00533, G719C)
EGFR T790M: Epidermal growth factor receptor (EGFR, Homo sapiens, UniProt P00533, T790M)

Compound | target | effect on | method | concentration | remaining binding [%]
CS(=O)(=O)NCC[C@H](NC(=O)c1cncc2c1cnn2-c1ccc(F)cc1)c1ccnc(S(C)(=O)=O)c1 | EGFR L858R | cell-free assay | competition with immobilised ligand | 1 µM | 83
Nc1ncc2c(n1)-c1c([nH]c3ccc(C#CC4CC4)cc13)CCCC2 | EGFR G719S | binding | competition with immobilised ligand | 1 µM | 98
CNC(=O)c1ccc(Nc2ncc(C(F)(F)F)c(NCc3nccnc3N(C)S(C)(=O)=O)n2)cc1 | EGFR L858R | cell-free assay | competition with immobilised ligand | 0.1 µM | 100
Cc1c(-c2ccccc2)oc2c(C(=O)OCCN3CCCCC3)cccc2c1=O | EGFR | cell-free assay | competition with immobilised ligand | 0.1 µM | 100
O=C(NCCCC1CCCCC1)c1ccc(CNC(=O)c2cnn(-c3ccccc3)c2C(F)(F)F)cc1 | EGFR L858R/T790M | cell-free assay | competition with immobilised ligand | 0.1 µM | 95
O=C(Nc1c[nH]nc1C(=O)NC1CCNCC1)c1cc(F)cc(F)c1 | EGFR del746-750 | binding | competition with immobilised ligand | 1 µM | 100
C[C@@H]1CCN(c2nccc(-c3cnn4ncccc34)n2)C1 | Epidermal growth factor receptor (EGFR, Homo sapiens, UniProt P00533, del752-759) | binding | – | 1 µM | 88
CN1CCN(c2ccc(Nc3nccc(-c4ccccc4)n3)cc2C(F)(F)F)CC1 | EGFR L861Q | binding | – | 10 µM | 94
COc1cnc(Nc2cccc(S(N)(=O)=O)c2)nc1N1CCN(c2ccccc2)CC1 | EGFR A750P/del747-749 | binding | competition with immobilised ligand | 1 µM | 100
O=C(c1ccc(Nc2ncc(Cl)c(-c3ccc(Cl)s3)n2)cc1)N1CCC(N2CCCC2)CC1 | EGFR A750P/del747-749 | binding | competition with immobilised ligand | 1 µM | 72
CN(CCCC(F)(F)F)c1nccc(-c2cnn3ncccc23)n1 | EGFR L858R/T790M | binding | – | 1 µM | 100
COc1ncc2cc3ccccc3nc2c1C#N | EGFR G719C | cell-free assay | competition with immobilised ligand | 5 µM | 2.1
O=C(c1ccc(Nc2nccc(-c3cc4ccccc4s3)n2)cc1)N1CCC(N2CCCC2)CC1 | EGFR L858R/T790M | binding | competition with immobilised ligand | 1 µM | 58
Cc1cnn2ncc(-c3ccnc(N(C)C)n3)c2c1 | EGFR G719C | binding | – | 1 µM | 100
c1cncc(-c2cccc(Nc3nccc(NC4CCCCC4)n3)c2)c1 | EGFR A750P/del747-749 | binding | competition with immobilised ligand | 10 µM | 36
O=C(c1ccc(Nc2ncc(Cl)c(-c3cc4ccccc4s3)n2)cc1)N1CCC(N2CCCC2)CC1 | EGFR A750P/del747-749 | binding | competition with immobilised ligand | 1 µM | 86
CC1CCCN1c1nccc(-c2cnn3ncccc23)n1 (centres unmarked) | EGFR | binding | – | 1 µM | 100
NS(=O)(=O)c1cc(NC(=O)Cc2ccccc2)ccc1Oc1cccc(Cl)c1 | EGFR G719S | cell-free assay | competition with immobilised ligand | 1 µM | 74

Compound | target | effect on | method | concentration | remaining binding [%]
COc1cnc(Nc2cccc(S(N)(=O)=O)c2)nc1N1CCN(c2ccccc2)C(=O)C1 | EGFR T790M | binding | competition with immobilised ligand | 1 µM | 92
c1ccc(N2CCN(Cc3nc4ccccc4[nH]3)CC2)nc1 | EGFR T790M | cell-free assay | competition with immobilised ligand | 1 µM | 99
COc1ccnn2ncc(-c3ccnc(N(C)C)n3)c12 | EGFR L861Q | binding | – | 1 µM | 97
O=C(NCC1CCOCC1)c1n[nH]cc1NC(=O)c1c(F)cccc1F | EGFR L861Q | binding | competition with immobilised ligand | 1 µM | 100
FC(F)(F)Oc1cccc(-c2cnc3ccc(-c4ccncc4)nn23)c1 | EGFR | cell-free assay | competition with immobilised ligand | 5 µM | 79
C[C@@H](c1cccc(C#N)c1)n1cc(Cl)cc(C(N)=O)c1=N | EGFR del746-750 | cell-free assay | competition with immobilised ligand | 1 µM | 93
O=C(NCCCN1CCOCC1)c1ccc(Nc2nccc(-c3cc4ccccc4s3)n2)cc1 | EGFR | binding | competition with immobilised ligand | 1 µM | 87
CN(C)C(=O)Cn1cc(-c2nc([C@@](C)(c3ccc(-c4cnc(N)nc4)cc3)C3CC3)no2)cn1 | EGFR | cell-free assay | competition with immobilised ligand | 1 µM | 93
CN(c1nccc(-c2cnn3ncccc23)n1)C1CC1 | EGFR L858R/T790M | binding | – | 1 µM | 100
CN(c1ccnc(CNc2nc(Nc3ccc4c(c3)CC(=O)N4)ncc2C(F)(F)F)n1)S(C)(=O)=O | Epidermal growth factor receptor (EGFR, Homo sapiens, UniProt P00533, del747-750/T751S) | cell-free assay | competition with immobilised ligand | 1 µM | 83
CNC(=O)[C@@H]1CC[C@@H](n2c(-c3ccc4cnccc4c3)nc3ccc(C(=O)NCc4cccc(C(N)=O)c4)cc32)C1 | EGFR G719S | binding | competition with immobilised ligand | 1 µM | 100
CC(C)(C)c1ccc(-c2nc(CBr)nn2-c2cccc(O)c2)cc1 | EGFR L858R | cell-free assay | competition with immobilised ligand | 10 µM | 78
O=C(NCCCN1CCOCC1)c1ccc(Nc2ncc(Cl)c(-c3ccc(Cl)s3)n2)cc1 | EGFR del746-750 | binding | competition with immobilised ligand | 1 µM | 92
CN1CCN(c2ccc(Nc3nccc(-c4cccc([N+](=O)[O-])c4)n3)cc2C(F)(F)F)CC1 | EGFR del746-750 | binding | – | 10 µM | 34
Cc1cnc(Nc2ccc(C(=O)N3CCC(N4CCCC4)CC3)cc2)nc1-c1cc2ccccc2s1 | EGFR L858R | binding | competition with immobilised ligand | 1 µM | 72
CN(C)c1ncc(F)c(-c2cnn3ncccc23)n1 | EGFR G719S | binding | – | 1 µM | 100
CCN1CCN(Cc2ccc(C(=O)Nc3ccc(C)c(Oc4ccc5c(c4)CC(=O)N5)c3)cc2C(F)(F)F)CC1 | EGFR G719S | binding | competition with immobilised ligand | 1 µM | 80
